pIC50: −log10 of the molar value. Calls of active or inactive are those of the source. The rule behind the calls is not given here.
Experiments:
[1] = Cytotoxic activity against mouse 32D cells transfected with p210 Bcr-abl; assay type: cell-based
[2] = Cytotoxic activity against mouse 32D Bcr-abl negative cells
[3] = molecular target: Tyrosine-protein kinase ABL1 (Homo sapiens) (UniProt P00519); assay: Binding affinity to phosphorylated human recombinant abl
Outline: (§1)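 Recombinant human abl (1 μg), either Src-phosphorylated or tyrosine phosphatase-treated, incubated 1 h at 4 °C with immobilized GNF-3 resin; after five washes bound protein eluted by boiling in Laemmli buffer and detected by SDS-PAGE/anti-abl immunoblot. Immobilized methyl analogue used as control matrix.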

[4] = molecular target: Tyrosine-protein kinase ABL1 (Homo sapiens) (UniProt P00519); assay: Binding affinity to dephosphorylated human recombinant abl; outline: as §1
[5] = molecular target: Tyrosine-protein kinase ABL1 (Homo sapiens) (UniProt P00519); assay: Displacement of abl from GNF2 resin using affinity chromatography at 1000 uM by competition binding assay

Tyrosine-protein kinase ABL1 (Homo sapiens), sequence (P00519 whole entry): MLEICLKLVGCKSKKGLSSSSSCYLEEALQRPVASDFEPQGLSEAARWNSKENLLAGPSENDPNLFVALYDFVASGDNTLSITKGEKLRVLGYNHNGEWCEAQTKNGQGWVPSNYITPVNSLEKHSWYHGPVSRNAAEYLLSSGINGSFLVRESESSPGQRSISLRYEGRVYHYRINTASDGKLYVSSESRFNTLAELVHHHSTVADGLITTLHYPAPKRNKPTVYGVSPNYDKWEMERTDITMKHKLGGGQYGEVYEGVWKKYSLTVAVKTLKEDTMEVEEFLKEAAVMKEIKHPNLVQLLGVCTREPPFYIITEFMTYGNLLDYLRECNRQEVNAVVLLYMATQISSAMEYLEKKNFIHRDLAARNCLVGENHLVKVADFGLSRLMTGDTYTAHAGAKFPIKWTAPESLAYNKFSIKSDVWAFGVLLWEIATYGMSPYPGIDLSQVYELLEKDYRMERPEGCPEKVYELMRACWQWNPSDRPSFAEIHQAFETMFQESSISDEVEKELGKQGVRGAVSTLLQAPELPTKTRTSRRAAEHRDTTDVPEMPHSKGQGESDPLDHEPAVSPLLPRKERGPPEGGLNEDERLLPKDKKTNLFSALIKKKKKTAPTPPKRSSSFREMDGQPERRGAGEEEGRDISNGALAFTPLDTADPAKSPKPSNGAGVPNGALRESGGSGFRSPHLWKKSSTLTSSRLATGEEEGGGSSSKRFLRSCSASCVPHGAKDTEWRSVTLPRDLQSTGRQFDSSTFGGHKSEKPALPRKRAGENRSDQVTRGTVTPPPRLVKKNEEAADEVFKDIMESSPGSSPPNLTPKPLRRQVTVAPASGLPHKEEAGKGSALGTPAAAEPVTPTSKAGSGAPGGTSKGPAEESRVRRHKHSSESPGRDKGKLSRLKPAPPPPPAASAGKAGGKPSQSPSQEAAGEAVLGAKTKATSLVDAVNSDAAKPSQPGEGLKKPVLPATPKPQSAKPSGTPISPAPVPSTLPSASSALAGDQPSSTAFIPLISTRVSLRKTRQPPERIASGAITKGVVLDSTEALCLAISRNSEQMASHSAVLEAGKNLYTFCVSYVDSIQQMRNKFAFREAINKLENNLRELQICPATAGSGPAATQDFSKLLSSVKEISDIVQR

FC(F)(F)Oc1ccc(Nc2cc(NCCN3CCOCC3)ncn2)cc1
pIC50 [1]: 6.40 | pIC50 [2]: < 4.40

NCCOCCOCCOCCOCCOCCNC(=O)c1cccc(-c2cc(Nc3ccc(OC(F)(F)F)cc3)ncn2)c1
Activity [3]: Active | Activity [4]: Active

Nc1ncnc2c1ncn2[C@@H]1O[C@H](COP(=O)(O)OP(=O)(O)OP(=O)(O)O)[C@@H](O)[C@H]1O
Activity [5]: Active
